From ChEMBL document CHEMBL2331243, “Discovery and mechanism study of SIRT1 activators that promote the deacetylation of fluorophore-labeled substrate” (J Med Chem, 2013)
The source made the active and inactive calls. The rule behind the calls is not given here.

Tests used:
[1] = target: T1, NAD-dependent protein deacetylase sirtuin-1 (Homo sapiens) (UniProt Q96EB6); assay: Activation of N-terminal His6-tagged SIRT1 (156 to 664 amino acid residues) (unknown origin) expressed in Escherichia coli BL21(DE3) using ac-RHKKac-AMC as substrate at 50 uM after 45 mins by fluorimetric analysis relative to control
T1 sequence (whole entry): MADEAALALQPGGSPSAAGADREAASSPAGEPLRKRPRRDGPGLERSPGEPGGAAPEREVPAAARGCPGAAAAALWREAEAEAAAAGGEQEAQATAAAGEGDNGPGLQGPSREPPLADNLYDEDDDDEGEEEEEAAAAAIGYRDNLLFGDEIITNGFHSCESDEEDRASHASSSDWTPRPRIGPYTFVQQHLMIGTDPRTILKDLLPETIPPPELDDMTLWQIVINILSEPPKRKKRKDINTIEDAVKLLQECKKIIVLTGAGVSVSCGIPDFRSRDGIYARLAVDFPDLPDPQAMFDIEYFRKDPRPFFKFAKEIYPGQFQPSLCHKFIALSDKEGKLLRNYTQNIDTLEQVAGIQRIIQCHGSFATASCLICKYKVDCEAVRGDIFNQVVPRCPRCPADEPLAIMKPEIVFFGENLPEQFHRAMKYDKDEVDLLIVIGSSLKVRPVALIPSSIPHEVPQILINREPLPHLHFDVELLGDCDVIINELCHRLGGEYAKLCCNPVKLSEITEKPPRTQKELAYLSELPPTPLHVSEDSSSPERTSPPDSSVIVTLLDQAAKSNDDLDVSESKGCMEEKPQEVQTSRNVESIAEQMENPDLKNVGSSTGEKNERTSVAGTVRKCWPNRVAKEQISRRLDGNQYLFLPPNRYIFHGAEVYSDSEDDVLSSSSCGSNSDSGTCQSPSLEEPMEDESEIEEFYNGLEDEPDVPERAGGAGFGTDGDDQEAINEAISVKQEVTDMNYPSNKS
In short: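 Fluorogenic deacetylation screen: 1 μM SIRT1 with 750 μM NAD⁺ and 31.25 μM ac-RHKK_ac-AMC in Tris buffer (25 mM Tris, 137 mM NaCl, 2.7 mM KCl, 1 mM MgCl₂, pH 8.0). Compounds at 50 μM from DMSO stocks; DMSO alone as blank. Trypsin then releases AMC from deacetylated peptide; fluorescence read at 340/490 nm.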

[2] = target: T2, NAD-dependent protein deacetylase sirtuin-1 (Homo sapiens, UniProt Q96EB6); assay: Activation of N-terminal His6-tagged SIRT1 (156 to 664 amino acid residues) (unknown origin) expressed in Escherichia coli BL21(DE3) using ac-RHKKac-AMC as substrate after 45 mins by fluorometric analysis
T2 sequence (Q96EB6 whole entry): T1 sequence (whole entry)

[3] = target: T1, NAD-dependent protein deacetylase sirtuin-1 (Homo sapiens); assay: Activation of N-terminal His6-tagged SIRT1 (156 to 664 amino acid residues) (unknown origin) expressed in Escherichia coli BL21(DE3) using ac-RHKKac-NH2 as substrate after 45 mins by HPLC analysis
[4] = target: T1, NAD-dependent protein deacetylase sirtuin-1 (Homo sapiens); assay: Activation of SIRT1 in human MCF7 cells assessed as reduction in doxorubicin-induced acetyl-p53 level up to 100 uM after 6 hrs by Western blotting analysis; format: cell-based
In short: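 MCF-7 cells were seeded at 1 × 10⁵ per well in DMEM with 10% FCS and grown 24 h at 37 °C, 5% CO₂. Graded compound concentrations were added together with 0.1 μM TSA and 5 μM doxorubicin for 6 h. Lysate (50 μg protein) was run on a 9% gel and blotted with an anti-acetyl-p53 (Lys382) polyclonal antibody at 4 °C overnight, then HRP anti-rabbit IgG with chemiluminescence.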

[5] = target: T3, NAD-dependent protein deacetylase sirtuin-2 (Homo sapiens) (UniProt Q8IXJ6); assay: Activation of at N-terminal GST-tagged SIRT2 (34 to 356 amino acid residues) (unknown origin) expressed in Escherichia coli BL21(DE3) using ac-RHKKac-AMC as substrate at 50 uM after 45 mins by fluorometric analysis relative to control
T3 sequence (whole entry): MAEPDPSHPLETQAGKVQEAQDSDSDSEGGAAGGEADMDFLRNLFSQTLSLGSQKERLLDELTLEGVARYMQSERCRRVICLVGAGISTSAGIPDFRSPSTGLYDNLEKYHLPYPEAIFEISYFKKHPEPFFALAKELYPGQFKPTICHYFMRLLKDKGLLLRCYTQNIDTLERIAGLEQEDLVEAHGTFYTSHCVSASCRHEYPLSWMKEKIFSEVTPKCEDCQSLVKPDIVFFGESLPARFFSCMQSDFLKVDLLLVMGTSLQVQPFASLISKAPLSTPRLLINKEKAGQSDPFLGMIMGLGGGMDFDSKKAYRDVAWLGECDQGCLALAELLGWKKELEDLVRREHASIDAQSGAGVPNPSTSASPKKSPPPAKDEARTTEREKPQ
In short: (§1)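 Fluorescent deacetylation assay in 25 mM Tris, 137 mM NaCl, 2.7 mM KCl, 1 mM MgCl₂, pH 8.0, with 750 μM NAD⁺ and 31.25 μM ac-RHKK_ac-AMC. Enzyme was 3.6 μM SIRT3 or 4.2 μM GST-SIRT2, set to match SIRT1 activity. Trypsin released AMC from the deacetylated peptide, read at ex 340 / em 490 nm. Compounds were added from DMSO (DMSO as blank): single point at 50 μM, or 3-fold DMSO dilution series. EC1.5 (concentration giving 50% activity increase) and maximum activation were fitted to a dose–response function.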

[6] = target: T4, NAD-dependent protein deacetylase sirtuin-2 (Homo sapiens, UniProt Q8IXJ6); assay: Activation of at N-terminal GST-tagged SIRT2 (34 to 356 amino acid residues) (unknown origin) expressed in Escherichia coli BL21(DE3) using ac-RHKKac-AMC as substrate after 45 mins by fluorometric analysis; in short: as §1
T4 sequence (Q8IXJ6 whole entry): T3 sequence (whole entry)

| SMILES | max activation [1] [%] | EC50 [2] [µM] | other results |
| --- | --- | --- | --- |
| O=C(Nc1ccccc1-c1cn2c(CN3CCNCC3)csc2n1)c1ccccc1 | 322 | 25 | – |
| O=C(N/N=C/c1cc(Br)c(O)c(Br)c1O)c1ccc(Cl)cc1 | 174 | 7 | – |
| COc1c(Br)cc(/C=N/NC(=O)c2ccc3cc(Br)ccc3c2)c(O)c1Br | 119 | – | – |
| O=C(N/N=C/c1cc(Br)c(O)c(Br)c1O)c1ccc(-c2ccncc2)cc1 | 390 | 1.6 | – |
| CS(=O)(=O)c1ccc2cc(C(=O)N/N=C/c3cc(Br)c(O)c(Br)c3O)ccc2c1 | 368 | 2.3 | – |
| COc1cc(OC)cc(C(=O)N/N=C/c2cc(Br)c(O)c(Br)c2O)c1 | 112 | – | – |
| COc1cc(C(=O)Nc2ccccc2-c2cn3c(CN4CCNCC4)csc3n2)cc(OC)c1OC | 271 | 1.8 | Activity [3]: inactive |
| Cc1ccc(C(=O)N/N=C/c2cc(Br)c(O)c(Br)c2O)cc1 | 161 | 9.6 | – |
| O=C(N/N=C/c1cc(Br)c(O)c(Br)c1O)c1ccc(-c2ccccc2C(F)(F)F)cc1 | 216 | 0.9 | – |
| O=C(Nc1ccccc1-c1cn2c(CN3CCNCC3)csc2n1)c1ccncn1 | 270 | 1.7 | – |
| COc1ccc2cc(C(=O)N/N=C/c3cc(Br)c(O)c(Br)c3O)ccc2c1 | 624 | 0.9 | Activity [4]: Active |
| O=C(N/N=C/c1cc(Br)c(O)c(Br)c1O)c1ccc2c(c1)Cc1ccccc1-2 | 212 | 5.4 | max activation [5]: 206%; EC50 [6]: 16.5 µM |
| O=C(N/N=C/c1cc(Br)c(O)c(Br)c1O)c1ccc(C(F)(F)F)cc1 | 161 | 20.5 | – |
| COc1c(/C=N/NC(=O)c2ccc3cc(Br)ccc3c2)cc(Br)c(O)c1Br | 298 | 8.7 | – |
| O=C(N/N=C/c1cc(Br)c(O)c(Br)c1O)c1ccc(-c2ccco2)cc1 | 374 | 2.1 | – |
| O=C(Nc1ccccc1-c1cn2c(CN3CCNCC3)csc2n1)c1cccc2cccnc12 | 208 | 45 | – |
| COc1c(/C=N/NC(=O)c2ccc(-c3ccccc3)cc2)cc(Br)c(O)c1Br | 191 | 18.1 | – |
| O=C(N/N=C/c1ccc(O)cc1O)c1ccc(-c2ccccc2)cc1 | 157 | 10.4 | – |
| COc1c(Br)cc(/C=N/NC(=O)c2ccc(-c3ccccc3)cc2)c(O)c1Br | 242 | 28.1 | – |
| O=C(N/N=C/c1cc(Br)c(O)c(Br)c1O)c1ccc2cc(-c3ccco3)ccc2c1 | 267 | 2.6 | – |

| SMILES | max activation [1] [%] | EC50 [2] [µM] | other results |
| --- | --- | --- | --- |
| O=C(N/N=C/c1cc(Br)c(O)c(Br)c1O)c1ccc(-c2ccc3c(c2)OCO3)cc1 | 380 | 3.4 | – |
| O=C(N/N=C/c1cc(Br)c(O)c(Br)c1O)c1ccc(-c2ccccc2)cc1 | 246 | 1.7 | – |
| O=C(N/N=C/c1cc(Br)c(O)c(Br)c1O)c1ccc2ncccc2c1 | 239 | 55.2 | – |
| O=C(N/N=C/c1cc(Br)c(O)c(Br)c1O)c1cc2ccccc2cc1O | 375 | 4.5 | – |
| O=C(Cc1ccccc1)Nc1ccccc1-c1cn2c(CN3CCNCC3)csc2n1 | 130 | 14 | – |
| N#Cc1ccc2cc(C(=O)N/N=C/c3cc(Br)c(O)c(Br)c3O)ccc2c1 | 433 | 4.4 | – |
| N#Cc1ccc(O)c(-c2ccc(C(=O)N/N=C/c3cc(Br)c(O)c(Br)c3O)cc2)c1 | 196 | 3.7 | – |
| O=C(Nc1ccccc1-c1cn2c(CN3CCNCC3)csc2n1)c1cnc2ccccc2c1 | 301 | 0.68 | – |
| O=C(Nc1ccccc1-c1cn2c(CN3CCNCC3)csc2n1)c1cc2ccccc2o1 | 381 | 0.61 | – |
| O=C(Nc1ccccc1-c1cn2c(CN3CCNCC3)csc2n1)c1ccc2occc2c1 | 380 | 6.9 | – |
| O=C(N/N=C/c1cc(Br)c(O)c(Br)c1O)c1ccc2ccccc2c1 | 331 | 1.6 | – |
| O=C(N/N=C/c1cc(Br)c(O)c(Br)c1O)c1cccc(-c2ccccc2)c1 | 212 | 18.3 | – |
| O=C(N/N=C/c1cc(Br)c(O)c(Br)c1O)c1ccc(-c2ccccn2)cc1 | 467 | 2.3 | – |
| COc1ccc(C(=O)Nc2ccccc2-c2cn3c(CN4CCNCC4)csc3n2)c(OC)c1 | 197 | 31 | – |
| COc1cccc(C(=O)Nc2ccccc2-c2cn3c(CN4CCNCC4)csc3n2)c1 | 928 | 3.7 | – |
| O=C(N/N=C/c1cc(Br)c(O)c(Br)c1O)c1ccc(-c2cccnc2)cc1 | 314 | 2 | – |
| O=C(Nc1ccccc1-c1cn2c(CN3CCNCC3)csc2n1)c1ccc2ccccc2n1 | 440 | 0.99 | – |
| O=C(Nc1ccccc1-c1cn2c(CN3CCNCC3)csc2n1)c1cnc2ccccc2n1 | 781 | – | – |
| O=C(Nc1ccccc1-c1cn2c(CN3CCNCC3)csc2n1)C1CCCC1 | 383 | 130 | – |
